Laboratory results reported in ChEMBL document CHEMBL1121486, “Synthesis of nitrosourea derivatives of pyridine and piperidine as potential anticancer agents” (1980).
Values joined by “and” are separate entries in the source; they are usually repeats but may differ in a detail not shown here. Equal entries are not always repeated.

How the values were obtained:
[1] = test system: Lewis lung carcinoma cell line; assay: Effect of compound on Lewis Lung carcinoma after single ip injection on day 1 recorded as animal weight difference of the treated and the control (T-C) at OD of 64-2 mg/kg; assay type: functional, Mus musculus
Mus musculus [2] = assay: Compound tested for the effect on total white blood cell count and reported as percentage change from control on day 7 at 40.25 mg/kg (ip); assay type: functional
In short: (§1)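 Total white blood cell count in mice. Treatment was intraperitoneal at the listed mg/kg doses, 10 mice per group. Counts were taken on days 3, 5 and 7 and expressed as % change from control, with the control being each group's predose value. Significance was taken at p ≤ 0.05.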

Mus musculus [3] = assay: Compound tested for the effect on total white blood cell count and reported as percentage change from control on day 5 at 90.5 mg/kg (ip); assay type: functional; in short: as §1
Mus musculus [4] = assay: Compound tested for the effect on total white blood cell count and reported as percentage change from control on day 5 at 22.63 mg/kg (ip); assay type: functional; in short: as §1
[5] = test system: Lewis lung carcinoma cell line; assay: Effect of compound on Lewis Lung carcinoma after single dose injected intraperitoneally on day 1 recorded as animal weight difference of the treated and the control (T-C) at OD of 64 mg/kg; assay type: functional, Mus musculus; details: route intraperitoneal
Mus musculus [6] = assay: Compound tested for the effect on total white blood cell count and reported as percentage change from control on day 3 at 40.25 mg/kg (ip); assay type: functional; in short: as §1
[7] = test system: Lewis lung carcinoma cell line; assay: Effect of compound on Lewis Lung carcinoma after single dose injected intraperitoneally on day 1 recorded as percentage of cured animals at OD of 64 mg/kg; details: Mus musculus, route intraperitoneal
Mus musculus [8] = assay: Compound tested for the effect on total white blood cell count and reported as percentage change from control on day 3 at 22.63 mg/kg (ip); assay type: functional; in short: as §1
Mus musculus [9] = assay: Compound tested for the effect on total white blood cell count and reported as percentage change from control on day 5 at 40.25 mg/kg (ip); assay type: functional; in short: as §1
Mus musculus [10] = assay: Compound tested for the effect on total white blood cell count and reported as percentage change from control on day 3 at 11.31 mg/kg (ip); assay type: functional; in short: as §1
Mus musculus [11] = assay: Compound tested for the effect on total white blood cell count and reported as percentage change from control on day 3 at 90.5 mg/kg (ip); assay type: functional; in short: as §1
3EM 37 [12] = assay: Effect of compound on 3EM 37 mouse ependymoblastoma after single ip injection on day 1 recorded as animal weight difference of the treated and the control (T-C) at OD of 100 mg/kg; assay type: functional; details: route intraperitoneal
3EM 37 [13] = assay: Effect of compound on 3EM 37 mouse ependymoblastoma after single ip injection on day 1 recorded as percentage of cured animals at OD of 100 mg/kg; assay type: functional; details: route intraperitoneal
3EM 37 [14] = assay: Compound tested for toxicity against 3EM 37 mouse ependymoblastoma after single ip injection on day 1 at optimal dose (OD) of 100 mg/kg on the 5th day after the injection of the compound; (10/10); details: route intraperitoneal
3EM 37 [15] = assay: Compound tested for activity against 3EM 37 mouse ependymoblastoma after single ip injection on day 1 at optimal dose of 128 mg/kg (Dose range 256-16); assay type: functional; details: route intraperitoneal

O=NN(CCCl)C(=O)NCCCl [CARMUSTINE]
Optimal dose [1]: 32 mg/kg | Change (Mus musculus [2]): -41% | Change (Mus musculus [3]): -48% | Change (Mus musculus [4]): -28% and -42% | T-C [5]: -3.5 g | Change (Mus musculus [6]): -46% | T/C [7]: >353% | Change (Mus musculus [8]): -33% | Change (Mus musculus [9]): -22% | Change (Mus musculus [10]): -47% | Change (Mus musculus [11]): -68%

CC1CCC(NC(=O)N(CCCl)N=O)CC1 (stereo not given) [SEMUSTINE]
T-C (3EM 37 [12]): 1 g | T/C (3EM 37 [13]): 204% | Survival (3EM 37 [14]): 9 | Optimal dose (3EM 37 [15]): 128 mg/kg
